Assay results as given in paper PMC11843194 (Experimental and Therapeutic Medicine, 2025).
Like-named read-outs stand apart in the source and are kept apart here.

Assays:
[1] = format: in vivo, human
How it was run: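 Routine TDM of trough serum sunitinib and N-desethyl sunitinib in one patient, reported as total concentration (the sum of both); the clinical target trough is 50-100 ng/ml. Sampling: immediately before dasatinib and on days 7, 32, 70 and 84. Sunitinib was given orally at 14 days on/7 days off: 50 mg/day, 37.5 mg/day from day 18, then 50/37.5 mg/day alternately from day 81.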

[2] = rats; ketoconazole combined with sunitinib; cited from earlier work
Adverse events = format: in vivo, human; conditions: day -30; sunitinib 50 mg/day alone
How it was run: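 Single patient with metastatic renal cell carcinoma on oral sunitinib monotherapy, 14 days on/7 days off, before dasatinib started (day 1). Adverse events graded by CTCAE. Hand-foot skin reaction was managed with heparinoid cream and diarrhea with bifidobacterial powder.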

[3] = system: metastatic renal cell carcinoma (mRCC); test: Course of metastatic renal cell carcinoma under sunitinib in the patient; format: in vivo, human; conditions: day 186; led to change from sunitinib to axitinib
[4] = clinical practice, sum of sunitinib and N-desethyl sunitinib; cited from earlier work
CYP3A4 = conditions: cited from earlier work
[5] = cited from earlier work
[6] = system: chronic myeloid leukemia (CML); test: Response of chronic myeloid leukemia to dasatinib in the patient; format: in vivo, human; conditions: day 154 after starting dasatinib; BCR::ABL1^IS≤1%
How it was run: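 Patient with chronic-phase CML took oral dasatinib at 60 mg/day from day 1. Cytogenetic response was defined as BCR::ABL1IS≤1% and assessed on day 154.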

[7] = format: in vivo, human; remark: listed apart in the source
How it was run: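 Serum from the patient was taken 8 h after dasatinib dosing, using the residue of samples drawn for sunitinib TDM, and assayed later by LC-MS/MS (LLOQ 0.5 ng/ml). Samples were from days 7, 32 and 84. Oral dasatinib was given at 60 mg/day, then 50 mg/day from day 28, alongside sunitinib; esomeprazole magnesium was a concomitant drug.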

[8] = day 7, sunitinib 50 mg/day with dasatinib 60 mg/day
[9] = day 32, sunitinib 37.5 mg/day with dasatinib 50 mg/day
[10] = day 84, sunitinib 50.0 and 37.5 mg/day alternately with dasatinib 50 mg/day
[11] = immediately before starting dasatinib, sunitinib 50 mg/day alone, 14 days on/7 days off

## CCNCCNC(=O)c1c(C)[nH]c(/C=C2\C(=O)Nc3ccc(F)cc32)c1C [N-desethyl sunitinib]
[1]; [8]
  trough serum concentration: 12.2 ng/mL
[1]; [9]
  trough serum concentration: 4.7 ng/mL
[1]; [10]
  trough serum concentration: 7.4 ng/mL
[1]; [11]
  trough serum concentration: 13.7 ng/mL

## CC(=O)N1CCN(c2ccc(OCC3COC(Cn4ccnc4)(c4ccc(Cl)cc4Cl)O3)cc2)CC1 (centres unmarked) [ketoconazole]
[2]
  effect of combination on the concentration of sunitinib: significantly increased

## CCN(CC)CCNC(=O)c1c(C)[nH]c(/C=C2\C(=O)Nc3ccc(F)cc32)c1C [sunitinib]
Adverse events
  diarrhea, CTCAE grade: 1
  hand-foot skin reaction (HFSR), CTCAE grade: 1
[1]; [8]
  trough serum concentration: 64.9 ng/mL
[1]; [9]
  trough serum concentration: 28.6 ng/mL
[1]; [10]
  trough serum concentration: 38.7 ng/mL
[1]; [11]
  trough serum concentration: 63.7 ng/mL
[3]
  course of RCC metastases: pancreatic and left adrenal metastases were enlarged
[4]
  target trough concentration as total sunitinib concentration: 50 to 100 ng/mL

## Cc1nc(Nc2ncc(C(=O)Nc3c(C)cccc3Cl)s2)cc(N2CCN(CCO)CC2)n1 [dasatinib]
CYP3A4
  CYP3A4 inhibition: moderate
[5]
  solubility: pH-dependent
[1]; day 7 versus before dasatinib, sunitinib 50 mg/day
  effect of dasatinib combination on sunitinib serum concentration: no change
[6]
  response for CML: complete cytogenetic response
[7]; day 7, 8 h after administration, dasatinib 60 mg/day with sunitinib
  dasatinib serum concentration: 1.16 ng/mL
[7]; day 84, 8 h after administration, dasatinib 50 mg/day with sunitinib
  dasatinib serum concentration: 2.75 ng/mL
[7]; male, human, serum, oral, 50 mg/day
  concentration at 8 h: 3 ng/mL
